Activity calls are given as the source filed them. The calls are words filed in the database; no cut-off is given here.
Legend:
HepG2 [1] = assay: Cytotoxicity against human HepG2 cells assessed as cell growth inhibition after 24 hrs by MTT assay; format: functional, cell-based; details: HepG2, 24 h
Procedure, shortened: (§1)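 Cell lines grown to log phase in RPMI-1640 with 10% FBS, penicillin and streptomycin. About 10^5 cells/mL were plated and pre-incubated 24 h at 37 °C in 5% CO2. Compounds were given in DMSO, final ≤2% (v/v). MTT read-out was OD at 490 nm. Triplicate wells per concentration, each assay run ≥3 times. IC50 is 50% OD reduction versus untreated cells, calculated by the Logit method. Cisplatin was the reference.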

MCF7 [2] = assay: Cytotoxicity against human MCF7 cells assessed as cell growth inhibition after 24 hrs by MTT assay; format: functional, cell-based; details: MCF7, 24 h; procedure, shortened: as §1
[3] = Cytotoxicity against human BGC cells assessed as cell growth inhibition after 24 hrs by MTT assay; format: functional, cell-based; procedure, shortened: as §1
A-375 = assay: Cytotoxicity against human A375 cells assessed as cell growth inhibition after 24 hrs by MTT assay; format: functional, cell-based; details: A-375, 24 h; procedure, shortened: as §1
HT-29 [4] = assay: Cytotoxicity against human HT-29 cells assessed as cell growth inhibition after 24 hrs by MTT assay; format: functional, cell-based; details: HT-29, 24 h; procedure, shortened: as §1
769-P = assay: Cytotoxicity against human 769-P cells assessed as cell growth inhibition after 24 hrs by MTT assay; format: functional, cell-based; procedure, shortened: as §1
SK-OV-3 = assay: Cytotoxicity against human SKOV3 cells assessed as cell growth inhibition after 24 hrs by MTT assay; format: functional, cell-based; details: SK-OV-3, 24 h; procedure, shortened: as §1
ECa-109 cell line = assay: Cytotoxicity against human ECA109 cells assessed as cell growth inhibition after 24 hrs by MTT assay; format: functional, cell-based; details: ECa-109, 24 h; procedure, shortened: as §1
[5] = tested on: Lewis lung carcinoma cell line; assay: Cytotoxicity against mouse LLC cells assessed as cell growth inhibition after 24 hrs by MTT assay; format: functional, cell-based; procedure, shortened: as §1
[6] = Acute toxicity in ip dosed Kunming mouse observed continuously for first 2 hrs, intermittently for next 24 hrs and occasionally thereafter for 14 days; format: organism-based; details: in vivo
Procedure, shortened: (§2)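 SPF KM mice, 6-8 weeks, 19-22 g, fasted overnight with water available. Single i.p. dose, 5.0 to 500 mg kg-1 in 0.5% CMC-Na, 10 mice per group (5 male, 5 female). Observed for behaviour, neurotoxic signs and deaths, then killed on day 14 and heart, liver and kidneys inspected macroscopically. LD50 derived graphically.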

Mus musculus [7] = assay: Neurotoxicity in Kunming mouse assessed as tremble at 5 to 500 mg/kg, ip observed continuously for first 2 hrs, intermittently for next 24 hrs and occasionally thereafter for 14 days; format: toxicity, organism-based; details: in vivo; procedure, shortened: as §2
Mus musculus [8] = assay: Neurotoxicity in Kunming mouse assessed as twitch at 5 to 500 mg/kg, ip observed continuously for first 2 hrs, intermittently for next 24 hrs and occasionally thereafter for 14 days; format: toxicity, organism-based; details: in vivo; procedure, shortened: as §2
Mus musculus [9] = assay: Neurotoxicity in Kunming mouse assessed as jumping behavior at 5 to 500 mg/kg, ip observed continuously for first 2 hrs, intermittently for next 24 hrs and occasionally thereafter for 14 days; format: toxicity, organism-based; details: in vivo; procedure, shortened: as §2
Mus musculus [10] = assay: Neurotoxicity in Kunming mouse assessed as supination at 5 to 500 mg/kg, ip observed continuously for first 2 hrs, intermittently for next 24 hrs and occasionally thereafter for 14 days; format: toxicity, organism-based; details: in vivo; procedure, shortened: as §2
Mus musculus [11] = assay: Acute toxicity in ip dosed Kunming mouse assessed as death at higher dose up to 4 to 8 hrs; format: organism-based; details: in vivo; procedure, shortened: as §2
Mus musculus [12] = assay: Cardiotoxicity in Kunming mouse at 5 to 500 mg/kg, ip after 14 days by macroscopic method; format: toxicity, organism-based; details: in vivo, 336 h
Mus musculus [13] = assay: Nephrotoxicity in Kunming mouse at 5 to 500 mg/kg, ip after 14 days by macroscopic method; format: toxicity, organism-based; details: in vivo, 336 h
Mus musculus [14] = assay: Hepatotoxicity in Kunming mouse at 5 to 500 mg/kg, ip after 14 days by macroscopic method; format: toxicity, organism-based; details: in vivo, 336 h
Sarcoma-180 [15] = assay: Antitumor activity against mouse Sarcoma 180 cells implanted in mouse assessed as tumor growth inhibition at 1.6 mg/kg, ip administered once per day for 7 consecutive days starting from 24 hrs post tumor inoculation and measured on day 21 post tumor inoculation relative to control; format: functional; details: Sarcoma-180, ip, read-out: TGI
Procedure, shortened: (§3)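 Tumor cells were harvested from 7-day donor tumors, and 2×10^6 viable cells/mouse were injected s.c. in the armpit. Groups of 10 female mice received i.p. compound daily for 7 days, starting 24 h after inoculation. Controls were vehicle (negative) and CTX 30 mg/kg (positive). Body weight was recorded every 3 days. On day 21 tumors were excised and weighed, and inhibition was calculated as (C−T)/C×100 from mean tumor weights.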

[16] = tested on: Lewis lung carcinoma cell line; assay: Antitumor activity against mouse LLC cells implanted in mouse assessed as tumor growth inhibition at 1.6 mg/kg, ip administered once per day for 7 consecutive days starting from 24 hrs post tumor inoculation and measured on day 21 post tumor inoculation relative to control; format: functional; details: read-out: TGI; procedure, shortened: as §3
Sarcoma-180 [17] = assay: Antitumor activity against mouse Sarcoma 180 cells implanted in mouse assessed as tumor growth inhibition at 8.3 mg/kg, ip administered once per day for 7 consecutive days starting from 24 hrs post tumor inoculation and measured on day 21 post tumor inoculation relative to control; format: functional; details: Sarcoma-180, ip, read-out: TGI; procedure, shortened: as §3
[18] = tested on: Lewis lung carcinoma cell line; assay: Antitumor activity against mouse LLC cells implanted in mouse assessed as tumor growth inhibition at 8.3 mg/kg, ip administered once per day for 7 consecutive days starting from 24 hrs post tumor inoculation and measured on day 21 post tumor inoculation relative to control; format: functional; details: read-out: TGI; procedure, shortened: as §3
[19] = tested on: Lewis lung carcinoma cell line; assay: Antimigratory activity against mouse LLC cells assessed as reduction in wound closure at 50 uM after 24 hrs by inverted microscopic method; format: functional, cell-based
Procedure, shortened: (§4)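 HT-29 or LLC cells (about 1×10^6/mL) were grown to 90% confluence and given a single straight pipette-tip scratch. After a PBS wash, fresh FBS-containing medium with various compound concentrations was added for 24 h. Migration distance was measured under an inverted microscope. Each assay was done three times, with CA4P as positive control.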

HT-29 [20] = assay: Antimigratory activity against human HT-29 cells assessed as reduction in wound closure at 0.5 to 50 uM after 24 hrs by inverted microscopic method; format: functional, cell-based; procedure, shortened: as §4
Chorioallantoic membrane = assay: In vivo antiangiogenic activity in chicken embryo chorioallantoic membrane at 50 uM/disc after 48 hrs by microscopic method; format: functional, organism-based; details: Gallus gallus
Sarcoma-180 [21] = assay: Antitumor activity against mouse Sarcoma 180 cells implanted in mouse assessed as tumor growth inhibition at 30 mg/kg, ip administered once per day for 7 consecutive days starting from 24 hrs post tumor inoculation and measured on day 21 post tumor inoculation relative to control; format: functional; details: Sarcoma-180, ip, read-out: TGI
Procedure, shortened: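 Tumour cells passaged in mice for 7 days, then 2 × 10^6 viable cells given s.c. into the armpit of female mice, 10 per group. […] CTX at 30 mg kg-1 as reference, vehicle as negative control. Body weight recorded every 3 days. Tumours excised and weighed on day 21. Inhibition = (C − T)/C × 100, using mean tumour weights.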

[22] = tested on: Lewis lung carcinoma cell line; assay: animal or person; details: Mus musculus, ip, read-out: TGI
HepG2 [23] = assay: Cytotoxicity against human HepG2 cells; format: functional, cell-based; procedure, shortened: as §1
MCF7 [24] = assay: Cytotoxicity against human MCF7 cells; format: functional, cell-based; procedure, shortened: as §1
HT-29 [25] = assay: Cytotoxicity against human HT-29 cells; format: functional, cell-based; procedure, shortened: as §1
Sarcoma-180 [26] = assay: Antitumor activity against mouse Sarcoma 180 cells implanted in mouse assessed as tumor growth inhibition at 7.5 mg/kg, ip administered once per day for 7 consecutive days starting from 24 hrs post tumor inoculation and measured on day 21 post tumor inoculation relative to control; format: functional; details: Sarcoma-180, ip, read-out: TGI; procedure, shortened: as §3
[27] = tested on: Lewis lung carcinoma cell line; assay: Antitumor activity against mouse LLC cells implanted in mouse assessed as tumor growth inhibition at 7.5 mg/kg, ip administered once per day for 7 consecutive days starting from 24 hrs post tumor inoculation and measured on day 21 post tumor inoculation relative to control; format: functional; details: read-out: TGI; procedure, shortened: as §3
Sarcoma-180 [28] = assay: Antitumor activity against mouse Sarcoma 180 cells implanted in mouse assessed as tumor growth inhibition at 10 mg/kg, ip administered once per day for 7 consecutive days starting from 24 hrs post tumor inoculation and measured on day 21 post tumor inoculation relative to control; format: functional; details: Sarcoma-180, ip, read-out: TGI; procedure, shortened: as §3
[29] = tested on: Lewis lung carcinoma cell line; assay: Antitumor activity against mouse LLC cells implanted in mouse assessed as tumor growth inhibition at 10 mg/kg, ip administered once per day for 7 consecutive days starting from 24 hrs post tumor inoculation and measured on day 21 post tumor inoculation relative to control; format: functional; details: read-out: TGI; procedure, shortened: as §3

SMILES | IC50 (HepG2 [1]) [µM] | IC50 (MCF7 [2]) [µM] | IC50 [3] [µM] | IC50 (A-375) [µM] | IC50 (HT-29 [4]) [µM] | IC50 (769-P) [µM] | IC50 (SK-OV-3) [µM] | IC50 (ECa-109 cell line) [µM] | IC50 [5] [µM] | LD50 at 14 days [6] [mg/kg] | Activity (Mus musculus [7]) | Activity (Mus musculus [8]) | Activity (Mus musculus [9]) | Activity (Mus musculus [10]) | Activity (Mus musculus [11]) | Activity (Mus musculus [12]) | Activity (Mus musculus [13]) | Activity (Mus musculus [14]) | other results
COc1ccc2c3ccnc(C)c3n(CCCCOc3ccc4c5ccnc(C)c5n(CCCc5ccccc5)c4c3)c2c1.Cl | 5.6 | 23.4 | 4.7 | 15.3 | 21.6 | 8.5 | 30 | 18.4 | 14.4 | 8 | Toxic | Toxic | Toxic | Toxic | Toxic | Non-Toxic | Non-Toxic | Non-Toxic | inhibition in vivo at 1.6 mg/kg (Sarcoma-180 [15]): 49.9%; inhibition in vivo at 1.6 mg/kg [16]: 38.2%
COc1ccc(-c2nccc3c4ccccc4n(CCCCOc4ccc5c6ccnc(C)c6n(CCCc6ccccc6)c5c4)c23)cc1.Cl | 14.1 | 8.5 | 12.1 | 13.6 | 13.3 | 4.9 | 4.2 | 4.5 | 3.4 | 41.5 | Non-Toxic | Non-Toxic | Non-Toxic | Non-Toxic | Toxic | Non-Toxic | Non-Toxic | Non-Toxic | inhibition in vivo at 8.3 mg/kg (Sarcoma-180 [17]): 54.6%; inhibition in vivo at 8.3 mg/kg [18]: 48.1%; Activity [19]: Active; Activity (HT-29 [20]): Active; Activity (Chorioallantoic membrane): Active
O=P1(N(CCCl)CCCl)NCCCO1 (configuration not stated) [CYCLOPHOSPHAMIDE ANHYDROUS] |  |  |  |  |  |  |  |  |  |  |  |  |  |  |  |  |  |  | inhibition in vivo at 30 mg/kg (Sarcoma-180 [21]): 82.5%; inhibition in vivo at 30 mg/kg [22]: 80.7%
CCCCn1c2cnccc2c2ccc(OCCCCCCOc3ccc4c5ccnc(C)c5n(CCCC)c4c3)cc21 |  |  |  |  |  |  |  |  |  |  |  |  |  |  |  |  |  |  | IC50 (HepG2 [23]): 13 µM; IC50 (MCF7 [24]): > 100 µM; IC50 (HT-29 [25]): 6.1 µM
Cc1nccc2c3ccc(OCCCCn4c5ccccc5c5ccnc(-c6cccs6)c54)cc3n(CCCc3ccccc3)c12.Cl | 8.1 | 12 | 11.4 | 14.6 | 18.1 | 11.9 | 11.2 | 4.9 | 4.2 | 37.5 | Non-Toxic | Non-Toxic | Non-Toxic | Non-Toxic | Toxic | Non-Toxic | Non-Toxic | Non-Toxic | inhibition in vivo at 7.5 mg/kg (Sarcoma-180 [26]): 47.3%; inhibition in vivo at 7.5 mg/kg [27]: 31.6%
CCCCn1c2cc(OCCCCn3c4ccccc4c4ccnc(C)c43)ccc2c2ccnc(C)c21.Cl | 15.7 | 11.2 | 33.6 | 14.1 | 16.4 | 15.3 | 21.7 | 12.2 | 13.3 | 50 | Non-Toxic | Non-Toxic | Non-Toxic | Non-Toxic | Toxic | Non-Toxic | Non-Toxic | Non-Toxic | inhibition in vivo at 10 mg/kg (Sarcoma-180 [28]): 53.3%; inhibition in vivo at 10 mg/kg [29]: 27.2%
Cc1nccc2c3ccc(OCCCCn4c5ccccc5c5ccncc54)cc3n(CCCc3ccccc3)c12.Cl | 9.7 | 4.5 | 8.5 | 33.4 | 15.9 | 10.7 | 13.8 | 9.5 | 9.6 | 50 | Non-Toxic | Non-Toxic | Non-Toxic | Non-Toxic | Toxic | Non-Toxic | Non-Toxic | Non-Toxic | inhibition in vivo at 10 mg/kg (Sarcoma-180 [28]): 33.5%
